From ChEMBL document CHEMBL1287679, “Tuning hydrophobicity of highly cationic tetradecameric Gramicidin S analogues using adamantane amino acids” (Bioorg Med Chem, 2010)
In brackets after ≈: the same amount, converted by molar mass.

What was measured:
[1] = test system: Staphylococcus epidermidis; test: Antimicrobial activity against Staphylococcus epidermidis ATCC 12228 by broth dilution method; format: functional
How it was run: (§1)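 Stored at −70 °C, grown at 35 °C on Columbia sheep-blood agar, then suspended in physiological saline to OD 0.1 AU at 595 nm and diluted 100× in saline. 2 µL inoculum was added to 50 µL cation-adjusted Mueller Hinton II broth. Peptides in methanol (4 g/L stock) were diluted in water, then two-fold in broth (64–1 mg/L). Incubation was 35 °C for 24–48 h. MIC is the lowest concentration inhibiting growth.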

Staphylococcus aureus [2] = test: Antimicrobial activity against Staphylococcus aureus ATCC 29213 by broth dilution method; format: functional
How it was run: (§2)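 Frozen (−70 °C) stocks grown at 35 °C on Columbia sheep-blood agar, suspended in physiological saline to OD595 0.1, diluted 100×; 2 µL inoculum into 50 µL cation-adjusted Mueller Hinton II broth in 96-well plates. Peptides dissolved in methanol (4 g/L), diluted in water, two-fold serial dilutions in broth (64–1 mg/L). Incubation at 35 °C, 24–48 h; MIC = lowest concentration inhibiting growth.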

Pseudomonas aeruginosa = test: Antimicrobial activity against Pseudomonas aeruginosa ATCC 27853 by broth dilution method; format: functional; how it was run: as §1
Escherichia coli = test: Antimicrobial activity against Escherichia coli ATCC 25922 by broth dilution method; format: functional; how it was run: as §1
Bacillus cereus = test: Antimicrobial activity against Bacillus cereus ATCC 11778 by broth dilution method; format: functional; how it was run: as §1
Enterococcus faecalis = test: Antimicrobial activity against Enterococcus faecalis ATCC 29212 by broth dilution method; format: functional; how it was run: as §1
Staphylococcus aureus [3] = test: Antimicrobial activity against community acquired methicillin-resistant Staphylococcus aureus isolate 1110301146 by broth dilution method; format: functional; how it was run: as §2
Staphylococcus aureus [4] = test: Antimicrobial activity against methicillin-resistant Staphylococcus aureus isolate 1110301981 by broth dilution method; format: functional; how it was run: as §2
Staphylococcus aureus [5] = test: Antimicrobial activity against methicillin-resistant Staphylococcus aureus N229 by broth dilution method; format: functional; how it was run: as §2
Staphylococcus aureus [6] = test: Antimicrobial activity against methicillin-resistant Staphylococcus aureus N133 by broth dilution method; format: functional; how it was run: as §2
Staphylococcus aureus [7] = test: Antimicrobial activity against methicillin-resistant Staphylococcus aureus ATCC 49775 by broth dilution method; format: functional; how it was run: as §2
Staphylococcus aureus [8] = test: Antimicrobial activity against methicillin-resistant Staphylococcus aureus ATCC 43300 by broth dilution method; format: functional; how it was run: as §2
[9] = Toxicity in Erythrocyte assessed as concentration required to achieve 100% hemolysis after 4 hrs; format: cell-based
How it was run: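 Heparinized fresh blood was centrifuged (1000g, 10 min, 10 °C). Erythrocytes were washed three times in 0.85% saline and diluted to a 1/25 packed volume. Peptides were prepared as a 1.5 mM stock in 30% DMSO/0.5 mM saline and serially two-fold diluted in triplicate rows. 1% Triton-X served as the full-lysis control. Incubation was 37 °C for 4 h, then centrifugation; supernatant was read. Value is the concentration giving 100% lysis.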

[10] = Therapeutic index, concentration required to achieve 100% hemolysis in erythrocyte to MIC for Staphylococcus aureus ATCC 29213; details: erythrocytes; read-out: Ratio
How it was run: (§3)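 Therapeutic index was taken as the concentration for 100% haemolysis divided by MIC for the given strain.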

[11] = Therapeutic index, concentration required to achieve 100% hemolysis in erythrocyte to MIC for Escherichia coli ATCC 25922; details: erythrocytes; how it was run: as §3

Row | SMILES | MIC [1] [µg/mL] | MIC (Staphylococcus aureus [2]) [µg/mL] | MIC (Pseudomonas aeruginosa) [µg/mL] | MIC (Escherichia coli) [µg/mL] | MIC (Bacillus cereus) [µg/mL] | MIC (Enterococcus faecalis) [µg/mL] | MIC (Staphylococcus aureus [3]) [µg/mL] | MIC (Staphylococcus aureus [4]) [µg/mL] | MIC (Staphylococcus aureus [5]) [µg/mL] | MIC (Staphylococcus aureus [6]) [µg/mL] | MIC (Staphylococcus aureus [7]) [µg/mL] | MIC (Staphylococcus aureus [8]) [µg/mL] | Activity [9] [µM] | selectivity ratio [10] | selectivity ratio [11]
1 | CC(C)C[C@@H]1NC(=O)[C@H](CCCN)NC(=O)[C@H](C(C)C)NC(=O)[C@H](CCCN)NC(=O)[C@@H]2CCCN2C(=O)[C@@H](Cc2ccccc2)NC(=O)[C@H](CCCN)NC(=O)[C@H](CC(C)C)NC(=O)[C@H](CCCN)NC(=O)[C@H](C23CC4CC(CC(C4)C2)C3)NC(=O)[C@H](CCCN)NC(=O)[C@@H]2CCCN2C(=O)[C@@H](Cc2ccccc2)NC(=O)[C@H](CCCN)NC1=O | 4 (≈ 2.37 µM) | 16 (≈ 9.47 µM) | 8 (≈ 4.73 µM) | 16 (≈ 9.47 µM) | 8 (≈ 4.73 µM) | 32 (≈ 18.9 µM) | 16 (≈ 9.47 µM) | 8 (≈ 4.73 µM) | 8 (≈ 4.73 µM) | 8 (≈ 4.73 µM) | 8 (≈ 4.73 µM) | 8 (≈ 4.73 µM) | 125 | 7.8 | 15.6
2 | CC(C)[C@@H]1NC(=O)[C@H](CCCN)NC(=O)[C@@H]2CCCN2C(=O)[C@@H](Cc2ccccc2)NC(=O)[C@H](CCCN)NC(=O)[C@H](CC23CC4CC(CC(C4)C2)C3)NC(=O)[C@H](CCCN)NC(=O)[C@H](C23CC4CC(CC(C4)C2)C3)NC(=O)[C@H](CCCN)NC(=O)[C@@H]2CCCN2C(=O)[C@@H](Cc2ccccc2)NC(=O)[C@H](CCCN)NC(=O)[C@H](CC23CC4CC(CC(C4)C2)C3)NC(=O)[C@H](CCCN)NC1=O | 4 (≈ 2.13 µM) | 16 (≈ 8.54 µM) | 16 (≈ 8.54 µM) | 32 (≈ 17.1 µM) | 4 (≈ 2.13 µM) | 8 (≈ 4.27 µM) | 32 (≈ 17.1 µM) | 16 (≈ 8.54 µM) | 16 (≈ 8.54 µM) | 16 (≈ 8.54 µM) | 16 (≈ 8.54 µM) | 16 (≈ 8.54 µM) | 15.6 | 1 | 1
3 | CC(C)C[C@@H]1NC(=O)[C@H](CCCN)NC(=O)[C@H](C(C)C)NC(=O)[C@H](CCCN)NC(=O)[C@@H]2CCCN2C(=O)[C@@H](Cc2ccccc2)NC(=O)[C@H](CCCN)NC(=O)[C@H](CC23CC4CC(CC(C4)C2)C3)NC(=O)[C@H](CCCN)NC(=O)[C@H](C23CC4CC(CC(C4)C2)C3)NC(=O)[C@H](CCCN)NC(=O)[C@@H]2CCCN2C(=O)[C@@H](Cc2ccccc2)NC(=O)[C@H](CCCN)NC1=O | 4 (≈ 2.24 µM) | 8 (≈ 4.49 µM) | 8 (≈ 4.49 µM) | 16 (≈ 8.98 µM) | 1 (≈ 0.561 µM) | 8 (≈ 4.49 µM) | 16 (≈ 8.98 µM) | 16 (≈ 8.98 µM) | 16 (≈ 8.98 µM) | 16 (≈ 8.98 µM) | 16 (≈ 8.98 µM) | 16 (≈ 8.98 µM) | 31.3 | 3.9 | 3.9
4 | CC(C)C[C@@H]1NC(=O)[C@H](CCCN)NC(=O)[C@H](C23CC4CC(CC(C4)C2)C3)NC(=O)[C@H](CCCN)NC(=O)[C@@H]2CCCN2C(=O)[C@@H](Cc2ccccc2)NC(=O)[C@H](CCCN)NC(=O)[C@H](CC(C)C)NC(=O)[C@H](CCCN)NC(=O)[C@H](C23CC4CC(CC(C4)C2)C3)NC(=O)[C@H](CCCN)NC(=O)[C@@H]2CCCN2C(=O)[C@@H](Cc2ccccc2)NC(=O)[C@H](CCCN)NC1=O | 8 (≈ 4.49 µM) | 8 (≈ 4.49 µM) | 16 (≈ 8.98 µM) | 16 (≈ 8.98 µM) | 2 (≈ 1.12 µM) | 8 (≈ 4.49 µM) | 8 (≈ 4.49 µM) | 8 (≈ 4.49 µM) | 8 (≈ 4.49 µM) | 8 (≈ 4.49 µM) | 8 (≈ 4.49 µM) | 8 (≈ 4.49 µM) | 31.3 | 3.9 | 2
5 | CC(C)C[C@@H]1NC(=O)[C@H](CCCN)NC(=O)[C@H](C23CC4CC(CC(C4)C2)C3)NC(=O)[C@H](CCCN)NC(=O)[C@@H]2CCCN2C(=O)[C@@H](Cc2ccccc2)NC(=O)[C@H](CCCN)NC(=O)[C@H](CC23CC4CC(CC(C4)C2)C3)NC(=O)[C@H](CCCN)NC(=O)[C@H](C23CC4CC(CC(C4)C2)C3)NC(=O)[C@H](CCCN)NC(=O)[C@@H]2CCCN2C(=O)[C@@H](Cc2ccccc2)NC(=O)[C@H](CCCN)NC1=O | 8 (≈ 4.27 µM) | 16 (≈ 8.54 µM) | 16 (≈ 8.54 µM) | 32 (≈ 17.1 µM) | 4 (≈ 2.13 µM) | 8 (≈ 4.27 µM) | 8 (≈ 4.27 µM) | 8 (≈ 4.27 µM) | 8 (≈ 4.27 µM) | 8 (≈ 4.27 µM) | 16 (≈ 8.54 µM) | 16 (≈ 8.54 µM) | 15.6 | 1 | 1
6 | CC(C)C[C@@H]1NC(=O)[C@H](CCCN)NC(=O)[C@H](C(C)C)NC(=O)[C@H](CCCN)NC(=O)[C@@H]2CCCN2C(=O)[C@@H](Cc2ccccc2)NC(=O)[C@H](CCCN)NC(=O)[C@H](CC23CC4CC(CC(C4)C2)C3)NC(=O)[C@H](CCCN)NC(=O)[C@H](C(C)C)NC(=O)[C@H](CCCN)NC(=O)[C@@H]2CCCN2C(=O)[C@@H](Cc2ccccc2)NC(=O)[C@H](CCCN)NC1=O | 8 (≈ 4.73 µM) | 16 (≈ 9.47 µM) | 16 (≈ 9.47 µM) | 16 (≈ 9.47 µM) | 8 (≈ 4.73 µM) | 32 (≈ 18.9 µM) | 16 (≈ 9.47 µM) | 8 (≈ 4.73 µM) | 16 (≈ 9.47 µM) | 8 (≈ 4.73 µM) | 8 (≈ 4.73 µM) | 8 (≈ 4.73 µM) | 125 | 7.8 | 7.8
7 | CC(C)C[C@@H]1NC(=O)[C@H](CCCN)NC(=O)[C@H](C(C)C)NC(=O)[C@H](CCCN)NC(=O)[C@@H]2CCCN2C(=O)[C@@H](Cc2ccccc2)NC(=O)[C@H](CCCN)NC(=O)[C@H](CC(C)C)NC(=O)[C@H](CCCN)NC(=O)[C@H](C(C)C)NC(=O)[C@H](CCCN)NC(=O)[C@@H]2CCCN2C(=O)[C@@H](Cc2ccccc2)NC(=O)[C@H](CCCN)NC1=O | 8 (≈ 5.01 µM) | 64 (≈ 40 µM) | 64 (≈ 40 µM) | 32 (≈ 20 µM) | 32 (≈ 20 µM) | > 64 | 64 (≈ 40 µM) | 64 (≈ 40 µM) | 64 (≈ 40 µM) | > 64 | 64 (≈ 40 µM) | > 64 | > 500 | 11.7 | 11.7
